Experimental data taken from ChEMBL document CHEMBL1152176, “Pyrazoline-based mycobactin analogues as MAO-inhibitors” (Bioorg Med Chem Lett, 2008).

What was measured:
[1] = Inhibition of rat liver monoamine oxidase by Lineweaver-Burke plot
[2] = target: T1, Amine oxidase [flavin-containing] A (Rattus norvegicus, UniProt P21396); assay: Inhibition of MAOA in rat liver homogenates preincubated for 60 mins; assay type: tissue-based
T1 sequence (P21396 whole entry): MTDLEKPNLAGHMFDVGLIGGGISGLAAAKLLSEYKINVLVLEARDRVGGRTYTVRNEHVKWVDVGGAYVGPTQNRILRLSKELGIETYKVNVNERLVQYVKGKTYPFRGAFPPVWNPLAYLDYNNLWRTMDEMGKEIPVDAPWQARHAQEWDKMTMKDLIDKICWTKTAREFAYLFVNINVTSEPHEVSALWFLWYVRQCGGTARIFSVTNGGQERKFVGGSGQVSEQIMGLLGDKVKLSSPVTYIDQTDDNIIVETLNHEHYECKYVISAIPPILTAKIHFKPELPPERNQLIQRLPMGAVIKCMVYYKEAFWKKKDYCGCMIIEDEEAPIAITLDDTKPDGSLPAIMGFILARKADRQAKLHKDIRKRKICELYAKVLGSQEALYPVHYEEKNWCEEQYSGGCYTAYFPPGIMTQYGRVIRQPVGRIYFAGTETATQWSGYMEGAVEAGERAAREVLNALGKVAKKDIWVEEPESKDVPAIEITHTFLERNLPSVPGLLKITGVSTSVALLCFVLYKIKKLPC
In short: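 Rat liver MAO assayed by Holt's spectrophotometric method. The chromogenic mix was vanillinic acid, 4-aminoantipyrine and peroxidase type II in potassium phosphate pH 7.6, preincubated with p-tyramine. Inhibitors were preincubated with enzyme at 37 °C for 60 min. A498 was read at 37 °C for 60 min. IC50 came from residual activity versus [I]; mean of three independent experiments.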

[3] = target: T2, Amine oxidase [flavin-containing] B (Rattus norvegicus, UniProt P19643); assay: Inhibition of MAOB in rat liver homogenates preincubated for 60 mins; assay type: tissue-based
T2 sequence (P19643 whole entry): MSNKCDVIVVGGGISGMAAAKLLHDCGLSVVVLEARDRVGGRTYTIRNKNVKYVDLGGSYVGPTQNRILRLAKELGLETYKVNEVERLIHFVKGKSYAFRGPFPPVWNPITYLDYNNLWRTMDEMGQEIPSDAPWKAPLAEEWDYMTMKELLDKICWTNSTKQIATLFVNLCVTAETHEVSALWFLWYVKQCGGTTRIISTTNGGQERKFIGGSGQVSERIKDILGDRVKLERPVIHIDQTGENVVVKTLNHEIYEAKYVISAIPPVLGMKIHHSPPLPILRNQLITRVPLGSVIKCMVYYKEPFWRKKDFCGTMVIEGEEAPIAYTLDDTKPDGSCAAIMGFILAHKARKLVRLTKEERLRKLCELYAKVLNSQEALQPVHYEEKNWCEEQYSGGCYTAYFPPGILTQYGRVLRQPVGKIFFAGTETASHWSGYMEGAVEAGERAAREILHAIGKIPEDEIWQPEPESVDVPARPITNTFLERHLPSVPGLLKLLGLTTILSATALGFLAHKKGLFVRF

| Compound | Ki [1] | IC50 [2] | IC50 [3] |
| --- | --- | --- | --- |
| Oc1ccc(C2CC(c3ccccc3O)=NN2C(=S)Nc2ccccc2)cc1 (configuration not stated) | 50.5 µM | 67.2 µM | 400 µM |
| COc1ccccc1C1CC(c2ccccc2O)=NN1C(=S)Nc1ccccc1 (configuration not stated) | 63.6 µM | 74.2 µM | 419 µM |
| Oc1ccccc1C1=NN(C(=S)Nc2ccccc2)C(c2ccccc2O)C1 (configuration not stated) | 48.5 µM | 58.1 µM | 420 µM |
| COc1cc(C2CC(c3ccc(O)cc3O)=NN2C(=S)Nc2ccccc2)ccc1O (configuration not stated) | 79.2 µM | 65.6 µM | 490 µM |
| COc1ccccc1NC(=S)N1N=C(c2ccc(O)cc2O)CC1c1ccc(O)cc1 (configuration not stated) |  | 148 µM | 171 µM |
| COc1cc(C2CC(c3ccc(O)cc3O)=NN2C(=S)Nc2ccccc2OC)ccc1O (configuration not stated) |  | 180 µM | 170 µM |
| COc1ccccc1NC(=S)N1N=C(c2ccccc2O)CC1c1ccc(O)cc1 (configuration not stated) |  | 151 µM | 144 µM |
| Oc1ccccc1C1CC(c2ccccc2)=NN1C(=S)Nc1ccccc1 (configuration not stated) | 34.7 µM | 451 µM | 35.5 µM |
| COc1ccc(NC(=S)N2N=C(c3ccccc3O)CC2c2ccc(O)c(OC)c2)cc1 (configuration not stated) | 60.5 µM | 48.9 µM | 477 µM |
| Oc1ccccc1C1=NN(C(=S)Nc2ccccc2)C(c2cccs2)C1 (configuration not stated) |  | 5.56 µM |  |
| COc1cc(C2CC(c3ccccc3O)=NN2C(=S)Nc2ccccc2C)ccc1O (configuration not stated) |  | 201 µM | 198 µM |
| COc1cc(C2CC(c3ccccc3O)=NN2C(=S)Nc2ccc(C)cc2)ccc1O (configuration not stated) | 75.1 µM | 50.6 µM | 481 µM |
| Cc1ccc(NC(=S)N2N=C(c3ccccc3O)CC2c2ccc(O)cc2)cc1 (configuration not stated) | 42.9 µM | 475 µM | 46.1 µM |
| COc1ccc(NC(=S)N2N=C(c3ccc(O)cc3O)CC2c2ccc(O)cc2)cc1 (configuration not stated) | 85.5 µM | 69.6 µM | 456 µM |
| COc1ccc(NC(=S)N2N=C(c3ccccc3O)CC2c2ccccc2O)cc1 (configuration not stated) | 36.2 µM | 470 µM | 40.8 µM |
| COc1ccc(NC(=S)N2N=C(c3ccccc3O)CC2c2ccc(O)cc2)cc1 (configuration not stated) | 39.2 µM | 401 µM | 41.1 µM |
| Cc1ccccc1NC(=S)N1N=C(c2ccccc2O)CC1c1ccccc1O (configuration not stated) |  | 170 µM | 180 µM |
| Oc1ccc(C2CC(c3ccc(O)cc3O)=NN2C(=S)Nc2ccccc2)cc1 (configuration not stated) | 80 µM | 58.6 µM | 470 µM |

| Compound | Ki [1] | IC50 [2] | IC50 [3] |
| --- | --- | --- | --- |
| Oc1ccc(C2=NN(C(=S)Nc3ccccc3)C(c3ccc(O)cc3)C2)cc1 (configuration not stated) | 30.6 µM | 32.1 µM | 486 µM |
| Oc1ccccc1C1=NN(C(=S)Nc2ccccc2)C(c2ccccc2Cl)C1 (configuration not stated) | 18.6 µM | 20 µM | 455 µM |
| COc1cc(C2CC(c3ccccc3O)=NN2C(=S)Nc2ccccc2OC)ccc1O (configuration not stated) |  | 170 µM | 201 µM |
| O=C(NCCN1CCOCC1)c1ccc(Cl)cc1 [MOCLOBEMIDE] | 2.25 µM |  | 480 µM |
| C#CCN(C)CCCOc1ccc(Cl)cc1Cl [CLORGILINE] | 1.99 µM |  |  |
| Oc1ccccc1C1=NN(C(=S)Nc2ccccc2)C(c2ccco2)C1 (configuration not stated) | 27.5 µM | 33.4 µM | 440 µM |
| Oc1ccccc1C1=NN(C(=S)Nc2ccccc2)C(c2ccccc2)C1 (configuration not stated) | 40.2 µM | 49.2 µM | 439 µM |
| Oc1ccc(C2CC(c3ccccc3)=NN2C(=S)Nc2ccccc2)cc1 (configuration not stated) | 40.6 µM | 476 µM | 48.6 µM |
| COc1ccc(C2CC(c3ccccc3O)=NN2C(=S)Nc2ccccc2)cc1 (configuration not stated) | 2.5 µM | 2.84 µM | 415 µM |
| C#CCN(C)Cc1ccccc1 [PARGYLINE] | 3.25 µM |  | 3.85 µM |
| Cc1ccc(NC(=S)N2N=C(c3ccccc3O)CC2c2ccccc2O)cc1 (configuration not stated) | 35 µM | 400 µM | 37.7 µM |
| COc1cc(C2CC(c3ccccc3O)=NN2C(=S)Nc2ccccc2)ccc1O (configuration not stated) | 62.7 µM | 40.1 µM | 451 µM |
| Cc1ccccc1NC(=S)N1N=C(c2ccccc2O)CC1c1ccc(O)cc1 (configuration not stated) |  | 189 µM | 180 µM |
| COc1ccc(NC(=S)N2N=C(c3ccc(O)cc3O)CC2c2ccc(O)c(OC)c2)cc1 (configuration not stated) | 71.1 µM | 53.4 µM | 475 µM |
| C#CCN(C)[C@H](C)Cc1ccccc1 [SELEGILINE] | 1.9 µM |  |  |
| COc1ccccc1NC(=S)N1N=C(c2ccccc2O)CC1c1ccccc1O (configuration not stated) |  | 144 µM | 171 µM |
| NC(=S)N1N=C(c2ccccc2O)CC1c1ccc(O)cc1 (configuration not stated) | 15.2 µM | 466 µM | 19.5 µM |
| Oc1ccccc1C1=NN(C(=S)Nc2ccccc2)C(c2ccc(Cl)cc2)C1 (configuration not stated) | 20.1 µM | 23.2 µM | 400 µM |
